Consider one compound from ChEMBL document CHEMBL3297689, “Phenylalanine-Based Inactivator of AKT Kinase: Design, Synthesis, and Biological Evaluation” (ACS Med Chem Lett, 2014).

pIC50: −log10 of the molar value.

For assay [1], the target named is Protein kinase C alpha type (Homo sapiens) (UniProt P17252). Nature of the assay: Inhibition of PKCalpha (unknown origin) at 1 uM in presence of 100 uM ATP.
The target in assay [2] is Testis-specific serine/threonine-protein kinase 1 (Homo sapiens) (UniProt Q9BXA7). As to the kind of experiment: Inhibition of TSSK1 (unknown origin) at 1 uM in presence of 100 uM ATP.
For assay [3], the target named is 3-phosphoinositide-dependent protein kinase 1 (Homo sapiens) (UniProt O15530). Nature of the assay: Inhibition of PDK1 (unknown origin) at 1 uM in presence of 100 uM ATP.
The target in assay [4] is RAC-alpha serine/threonine-protein kinase (Homo sapiens, UniProt P31749). As to the kind of experiment: Irreversible inhibition of AKT1 (unknown origin) Z'-LYTE kinase assay in presence of ATP. Conditions: TDE = time-dependent effect. The essentials: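 Recombinant AKT1 activity read by the FRET-based Z′-LYTE kit, which measures phosphorylation of a peptide substrate. […] IC50 values are averages of three independent experiments with 95% confidence intervals.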

The target in assay [5] is Mitogen-activated protein kinase kinase kinase kinase 5 (Homo sapiens) (UniProt Q9Y4K4). As to the kind of experiment: Inhibition of MAP4K5 (unknown origin) at 1 uM in presence of 100 uM ATP.
Assay [6] concerns the target Proto-oncogene tyrosine-protein kinase Src (Homo sapiens) (UniProt P12931). Nature of the assay: Inhibition of SRC (unknown origin) at 1 uM in presence of 100 uM ATP.
The target in assay [7] is Ribosomal protein S6 kinase alpha-1 (Homo sapiens) (UniProt Q15418). Nature of the assay: Inhibition of RSK1 (unknown origin) at 1 uM in presence of 100 uM ATP.
Assay [8] can be described thus: Growth inhibition of human HCT116 cells after 72 hrs by coulter counter method. It is filed as functional, cell-based. As to conditions: HCT-116, 72 h.
For assay [9], the target named is Focal adhesion kinase 1 (Homo sapiens) (UniProt Q05397). As to the kind of experiment: Inhibition of PTK2 (unknown origin) at 1 uM in presence of 100 uM ATP.
Assay [10] deals with Serine/threonine-protein kinase Sgk1 (Homo sapiens) (UniProt O00141). As to the kind of experiment: Inhibition of SGK1 (unknown origin) at 1 uM in presence of 100 uM ATP.
Assay [11] in a line: Selectivity index, ratio of IC50 for human HCT116 cells to IC50 for recombinant AKT (unknown origin). Details: species or system HCT-116.
In assay [12] the target is Aurora kinase A (Homo sapiens) (UniProt O14965). Nature of the assay: Inhibition of AURKA (unknown origin) at 1 uM in presence of 100 uM ATP.
The target in assay [13] is Dual specificity mitogen-activated protein kinase kinase 1 (Homo sapiens) (UniProt Q02750). As to the kind of experiment: Inhibition of MEK1 (unknown origin) at 1 uM in presence of 100 uM ATP.
Assay [14] deals with Protein kinase C theta type (Homo sapiens) (UniProt Q04759). Nature of the assay: Inhibition of PKCtheta (unknown origin) at 1 uM in presence of 100 uM ATP.
Assay [15] in a line: Selectivity index, ratio of IC50 for human NCI-H460 cells to IC50 for recombinant AKT (unknown origin).
Assay [16] concerns the target Tyrosine-protein kinase CSK (Homo sapiens) (UniProt P41240). Nature of the assay: Inhibition of CSK (unknown origin) at 1 uM in presence of 100 uM ATP.
Assay [17] has as its target cGMP-dependent protein kinase 1 (Homo sapiens) (UniProt Q13976). As to the kind of experiment: Inhibition of PRKG1 (unknown origin) at 1 uM in presence of 100 uM ATP.
In assay [18] the target is Epidermal growth factor receptor (Homo sapiens) (UniProt P00533). Nature of the assay: Inhibition of EGFR (unknown origin) at 1 uM in presence of 100 uM ATP.

Chain of Tyrosine-protein kinase CSK (Homo sapiens) (P41240 2-450 limits assumed): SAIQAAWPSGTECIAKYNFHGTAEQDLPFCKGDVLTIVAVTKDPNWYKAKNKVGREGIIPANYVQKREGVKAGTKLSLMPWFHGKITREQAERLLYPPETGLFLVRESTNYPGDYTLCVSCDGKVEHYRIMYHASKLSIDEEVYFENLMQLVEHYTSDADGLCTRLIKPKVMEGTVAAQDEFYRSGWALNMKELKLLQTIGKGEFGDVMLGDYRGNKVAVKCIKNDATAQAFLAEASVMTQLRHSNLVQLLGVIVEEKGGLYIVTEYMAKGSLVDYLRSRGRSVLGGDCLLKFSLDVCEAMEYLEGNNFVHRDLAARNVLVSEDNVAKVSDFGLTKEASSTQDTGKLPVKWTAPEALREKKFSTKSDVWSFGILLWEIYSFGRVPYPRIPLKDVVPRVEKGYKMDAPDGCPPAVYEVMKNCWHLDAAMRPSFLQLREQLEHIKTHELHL
Chain of cGMP-dependent protein kinase 1 (Homo sapiens) (Q13976 whole entry): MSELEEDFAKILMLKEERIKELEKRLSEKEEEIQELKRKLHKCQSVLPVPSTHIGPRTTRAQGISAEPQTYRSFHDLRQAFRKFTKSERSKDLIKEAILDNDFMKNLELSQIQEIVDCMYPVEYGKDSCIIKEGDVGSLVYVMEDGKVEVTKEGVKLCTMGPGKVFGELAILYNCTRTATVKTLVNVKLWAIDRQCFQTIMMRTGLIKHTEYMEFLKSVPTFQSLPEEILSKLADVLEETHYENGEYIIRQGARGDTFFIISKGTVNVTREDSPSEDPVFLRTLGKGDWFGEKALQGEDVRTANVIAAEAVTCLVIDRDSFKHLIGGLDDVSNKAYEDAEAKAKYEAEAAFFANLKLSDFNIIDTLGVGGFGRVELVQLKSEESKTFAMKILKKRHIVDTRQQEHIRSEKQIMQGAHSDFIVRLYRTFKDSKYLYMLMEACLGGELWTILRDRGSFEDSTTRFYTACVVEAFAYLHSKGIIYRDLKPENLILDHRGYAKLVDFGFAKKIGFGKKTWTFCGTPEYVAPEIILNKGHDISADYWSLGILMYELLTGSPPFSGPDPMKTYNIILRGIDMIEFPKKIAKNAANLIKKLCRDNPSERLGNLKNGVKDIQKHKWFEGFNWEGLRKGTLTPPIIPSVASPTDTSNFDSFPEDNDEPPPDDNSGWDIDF
Chain of Aurora kinase A (Homo sapiens) (O14965 whole entry): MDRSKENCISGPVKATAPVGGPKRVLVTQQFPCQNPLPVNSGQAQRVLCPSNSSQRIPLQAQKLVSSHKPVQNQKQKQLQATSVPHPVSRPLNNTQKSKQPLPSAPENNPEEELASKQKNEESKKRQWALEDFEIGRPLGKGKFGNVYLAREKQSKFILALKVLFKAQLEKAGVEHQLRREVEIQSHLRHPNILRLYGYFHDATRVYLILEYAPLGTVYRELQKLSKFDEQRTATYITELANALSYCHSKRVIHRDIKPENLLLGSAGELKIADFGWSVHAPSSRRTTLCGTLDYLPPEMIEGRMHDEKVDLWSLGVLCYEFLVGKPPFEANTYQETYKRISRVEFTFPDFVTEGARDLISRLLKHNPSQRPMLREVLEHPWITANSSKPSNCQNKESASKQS
Chain of Proto-oncogene tyrosine-protein kinase Src (Homo sapiens) (P12931 2-536 limits assumed): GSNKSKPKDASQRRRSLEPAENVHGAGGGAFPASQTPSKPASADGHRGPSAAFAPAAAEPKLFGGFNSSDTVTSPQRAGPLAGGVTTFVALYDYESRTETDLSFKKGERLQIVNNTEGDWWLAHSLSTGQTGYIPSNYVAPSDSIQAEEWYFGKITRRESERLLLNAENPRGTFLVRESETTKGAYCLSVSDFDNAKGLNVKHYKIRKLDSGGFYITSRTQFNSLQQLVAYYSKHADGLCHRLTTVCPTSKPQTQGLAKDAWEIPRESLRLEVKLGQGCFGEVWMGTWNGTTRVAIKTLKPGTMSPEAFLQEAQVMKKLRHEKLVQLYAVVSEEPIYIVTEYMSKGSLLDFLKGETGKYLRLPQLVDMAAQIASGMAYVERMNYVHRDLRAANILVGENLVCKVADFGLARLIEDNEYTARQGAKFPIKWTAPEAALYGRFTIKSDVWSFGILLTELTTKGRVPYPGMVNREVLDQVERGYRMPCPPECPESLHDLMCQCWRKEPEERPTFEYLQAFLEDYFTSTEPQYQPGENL
Chain of 3-phosphoinositide-dependent protein kinase 1 (Homo sapiens) (O15530 whole entry): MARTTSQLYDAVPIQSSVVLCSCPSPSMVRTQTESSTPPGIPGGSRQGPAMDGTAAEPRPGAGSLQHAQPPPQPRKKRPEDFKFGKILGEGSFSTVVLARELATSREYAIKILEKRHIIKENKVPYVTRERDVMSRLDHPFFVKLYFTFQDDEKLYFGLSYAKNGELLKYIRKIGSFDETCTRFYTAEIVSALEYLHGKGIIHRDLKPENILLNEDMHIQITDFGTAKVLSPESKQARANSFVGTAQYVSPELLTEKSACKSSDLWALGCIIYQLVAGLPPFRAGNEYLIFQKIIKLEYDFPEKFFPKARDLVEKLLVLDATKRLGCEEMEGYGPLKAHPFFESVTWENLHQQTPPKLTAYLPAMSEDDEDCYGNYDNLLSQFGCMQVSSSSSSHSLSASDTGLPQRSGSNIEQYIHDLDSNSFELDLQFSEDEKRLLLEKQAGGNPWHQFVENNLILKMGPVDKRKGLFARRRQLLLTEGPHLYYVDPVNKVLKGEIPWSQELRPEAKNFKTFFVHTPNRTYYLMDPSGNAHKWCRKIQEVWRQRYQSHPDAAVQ
Chain of Mitogen-activated protein kinase kinase kinase kinase 5 (Homo sapiens) (Q9Y4K4 whole entry, looked up): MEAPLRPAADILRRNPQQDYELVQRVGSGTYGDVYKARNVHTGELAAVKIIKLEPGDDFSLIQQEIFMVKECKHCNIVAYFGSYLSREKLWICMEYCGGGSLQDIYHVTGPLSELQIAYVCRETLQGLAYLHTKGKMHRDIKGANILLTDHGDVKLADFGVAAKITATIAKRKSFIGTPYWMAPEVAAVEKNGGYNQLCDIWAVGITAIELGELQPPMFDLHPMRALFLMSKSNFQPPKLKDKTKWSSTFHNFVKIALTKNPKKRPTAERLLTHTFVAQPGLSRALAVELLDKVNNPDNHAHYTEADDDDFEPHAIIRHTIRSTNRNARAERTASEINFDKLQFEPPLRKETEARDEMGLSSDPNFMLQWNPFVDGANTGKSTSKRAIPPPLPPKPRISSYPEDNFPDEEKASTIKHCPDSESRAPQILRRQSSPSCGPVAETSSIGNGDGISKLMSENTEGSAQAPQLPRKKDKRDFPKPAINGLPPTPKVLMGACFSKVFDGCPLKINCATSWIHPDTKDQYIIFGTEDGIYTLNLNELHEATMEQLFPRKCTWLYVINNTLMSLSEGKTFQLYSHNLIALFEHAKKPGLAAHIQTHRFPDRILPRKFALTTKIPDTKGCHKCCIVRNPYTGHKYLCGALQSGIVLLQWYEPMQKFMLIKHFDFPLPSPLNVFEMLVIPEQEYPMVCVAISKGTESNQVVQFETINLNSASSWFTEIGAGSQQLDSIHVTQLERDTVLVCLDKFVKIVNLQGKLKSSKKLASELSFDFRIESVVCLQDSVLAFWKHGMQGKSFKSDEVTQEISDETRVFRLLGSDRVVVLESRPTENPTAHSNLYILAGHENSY
Chain of Serine/threonine-protein kinase Sgk1 (Homo sapiens) (O00141 whole entry): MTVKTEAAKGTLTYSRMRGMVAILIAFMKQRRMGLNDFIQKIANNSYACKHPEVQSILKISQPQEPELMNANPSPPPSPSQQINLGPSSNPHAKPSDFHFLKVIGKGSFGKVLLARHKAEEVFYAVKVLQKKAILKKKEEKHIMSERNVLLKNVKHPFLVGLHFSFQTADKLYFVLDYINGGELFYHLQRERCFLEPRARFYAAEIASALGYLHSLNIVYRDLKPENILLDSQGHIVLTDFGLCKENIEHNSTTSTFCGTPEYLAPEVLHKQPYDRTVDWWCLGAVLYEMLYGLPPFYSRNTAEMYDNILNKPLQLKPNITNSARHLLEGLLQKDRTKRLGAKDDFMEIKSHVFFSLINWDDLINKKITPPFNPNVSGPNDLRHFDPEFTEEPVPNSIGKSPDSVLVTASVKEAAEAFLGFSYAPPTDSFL
Chain of Testis-specific serine/threonine-protein kinase 1 (Homo sapiens) (Q9BXA7 whole entry): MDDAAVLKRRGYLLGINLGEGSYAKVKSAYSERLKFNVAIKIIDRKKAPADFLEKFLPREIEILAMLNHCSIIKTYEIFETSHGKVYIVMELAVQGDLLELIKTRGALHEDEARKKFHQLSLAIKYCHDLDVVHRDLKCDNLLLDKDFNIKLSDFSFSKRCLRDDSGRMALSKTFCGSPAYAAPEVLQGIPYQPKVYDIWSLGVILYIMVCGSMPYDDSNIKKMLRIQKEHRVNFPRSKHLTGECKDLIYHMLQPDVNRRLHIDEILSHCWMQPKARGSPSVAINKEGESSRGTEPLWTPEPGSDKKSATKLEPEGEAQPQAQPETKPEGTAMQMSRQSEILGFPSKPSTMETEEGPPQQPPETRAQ

As to `C=CC(=O)[C@H](Cc1ccccc1)NC(=O)OC(C)(C)C`, the inhibition (commonly the relative decrease from the control value, in per cent) in [1] was 18%; in assay [2], -1%; in [3], 15%; in [4] it was “tde”; in assay [5], 22%; in assay [6] it was -4%. The inhibition in assay [7] was 5%; in assay [9], -4%; in [10], 34%; in assay [12], 35%; in assay [13] it was 5%; in assay [14] it was 3%. Besides, the figures for the inhibition in assay [16], in assay [17] and in [18] were 8%, -4% and -2%, respectively. For the same compound, the pIC50 (in general, −log10 of the IC50, conventionally taken in molar units) in [8] is 4.67. The “Ratio IC50” value turned out to be 37 in assay [11] and 39 in assay [15].
